The values that follow come from PubChem BioAssay AID804 (SRMLSC, 2007).

Usually inhibition stands for the change of the read-out against control, counted positive when it falls.

The whole screen tested about 140,000 compounds, of which about 710 (0.51%) were called active. Only a selection was taken, and actives are over-represented in it overall. A number with no mark means an inactive call.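 How the source made its calls: active means inhibition above a set limit, 3 SD over the mean compound inhibition (cut at about 44% in these data); inactive means the rest.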

A short description of this experiment: BB579 yeast growth reduction, restrictive medium – S. cerevisiae, yeast lifespan-shortening project, primary screen (AID 804). The note with it: OD615, 48 h, at 10 µM, stronger effect = higher value. In short, it runs like this: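 System: Saccharomyces cerevisiae DeaD strain BB579, replicative lifespan model yeast. Buffer or medium: restrictive glucose-based CSMM-D medium. Doses: one dose, 10 µM compound with 0.25% DMSO. Timing: 4 h preincubation and 48 h exposure at 30 °C. Detection: turbidity as optical density at 615 nm. Benchmarks: amphotericin B 10 µg/mL, positive.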
Turning to `Cc1ccc2[nH]c(=O)c(CC=C(Cl)Cl)c(C)c2c1`, the inhibition is -51.5%. With `CCc1ccc2c(c1)C(c1ccc([N+](=O)[O-])cc1)=NNC(c1ccccc1)=N2`, the inhibition is -23.5%. As for `O=C(Cc1c[nH]c2ccccc12)N/N=C/c1cccc(F)c1`, the inhibition was -39.1%. In the case of `CC(C)(C)c1ccc(/C=C/C(=O)Nc2ncccn2)cc1`, the inhibition is -6.47%. Turning to `Cc1c(C=O)c2ccccn2c1C(=O)c1ccncc1`, the inhibition is 43.9% (active). For the compound `S=C(NCc1ccc(Cl)cc1)NC12CC3CC(CC(C3)C1)C2`, the inhibition was 50% (active). `COc1cc(/C=C/C(=O)OCC(=O)Nc2cccc(Oc3ccccc3)c2)ccc1O`: the inhibition is -29.9%. Regarding `Cc1nc2sc(C(=O)c3ccccc3)c(N)c2c2c1CCCC2`, the inhibition is 8.75%. Take `CCC(=O)Nc1c(S(=O)(=O)c2ccccc2)c2nc3ccccc3nc2n1Cc1ccccc1`: the inhibition is -16.3%. Take `CC(C)c1nc2ccc(C(=O)O)cc2[nH]1`: the inhibition was -7.86%. For `CCOC(=O)c1sc2nc(C)nc(SCC(N)=O)c2c1C`, the inhibition was -20.9%. With `Cc1cc(/C=C2\SC(=Nc3ccc(N4CCOCC4)cc3)N(C)C2=O)c(C)n1-c1cccnc1`, the inhibition was -7.27%. Consider `O=C1Nc2ccccc2C12Nc1ccccc1S2` (stereo not drawn), for which the inhibition is -30.7%. On to `CCC(=O)/C=C1\Sc2ccccc2N1CC`, for which the inhibition is -18.9%.

As for `COc1ccc(C2Nc3ccccc3C(=O)N2c2ccc(F)cc2)cc1Cn1nnc2ccccc21` (stereo not drawn), the inhibition is -29.1%. Consider `COc1cc(/C=C2\SC(=S)N(Nc3ncc(C(F)(F)F)cc3Cl)C2=O)cc(OC)c1OC`, for which the inhibition was -16.3%. As for `N=c1oc2ccccc2cc1C(=O)N/N=C/c1ccccc1`, the inhibition was -35.6%. For `COc1cc(OC)c(C(=O)Nc2ccccc2-c2ccccc2)cc1OC`, the inhibition was -28.8%.

Turning to `Cc1cc(OCCCC(=O)NCCN2C(=O)S/C(=C\c3cccnc3)C2=O)ccc1Cl`, the inhibition is -3.48%.

For `O=C1OC(OC(=O)c2ccccc2Br)C(N2CCOCC2)=C1Cl` (stereo not drawn), the inhibition is -32.6%.

For `COc1cccc(NC(=S)N(CCc2c(C)[nH]c3ccccc23)Cc2ccco2)c1`, the inhibition was -16.9%. As for `CC(=O)c1c(N2CCN(c3ccc(F)cc3)CC2)nc(=S)n(-c2ccccc2)c1C`, the inhibition was -54.2%. Under `Cc1nc(N2CCCC2C(=O)O)c2oc3ccccc3c2n1` (stereo not drawn) stands -21.7%. Regarding `COc1ccc(Br)cc1/C=N/n1c(C)nnc1C`, the inhibition is -33.3%. Regarding `COc1cccc(N(C(=O)C2COc3ccccc3O2)C(C(=O)NC2CCCCC2)c2ccc(O)cc2)c1` (stereo not drawn), the inhibition was -6.16%. Regarding `CC(=O)NC1=NN(C(C)=O)C(C)(c2ccc(C)cc2)S1` (stereo not drawn), the inhibition was -33.1%. Under `O=C(COC(=O)/C=C/c1cn(-c2ccccc2)nc1-c1cccnc1)Nc1ccc(Cl)cc1Cl` stands -21.4%; under `O=C1NC(c2ccccc2)=NC1(Nc1ccccn1)C(F)(F)F` (stereo not drawn), -3.11%. As to `Cc1csc(=Nc2ccccc2)n1CCO`, the inhibition is -3.94%. `CC1(C)CC(=O)C(N=Nc2ccc(S(=O)(=O)N3CCCCCC3)cc2)=C(O)C1`: the inhibition was -5.4%. With `COc1ccc(/C=C/C(=O)c2cc(Br)ccc(=O)c2O)cc1`, the inhibition is 96% (active).

Take `O=C1c2cccc3cc(Br)cc(c23)C(=O)N1Nc1ccccc1`: the inhibition is -67.3%. The figure for `O=c1[nH]cnc2c1c(-c1ccccc1)cn2-c1ccc(F)cc1` is -19.6%.

On to `COC(=O)Cn1c(=NC(=O)c2cc(OC)c(OC)c(OC)c2)sc2cc(OC)ccc21`, for which the inhibition is -32.8%.

With `CC(OC(=O)CNS(=O)(=O)/C=C/c1ccccc1)C(=O)Nc1ccc(S(=O)(=O)N2CCCC2)cc1` (stereo not drawn), the inhibition is -25.4%. On to `Cc1cc2oc(=O)cc(CN3CCN(S(=O)(=O)c4cccs4)CC3)c2cc1C(C)C`, for which the inhibition is -20.6%.

`CCc1ccc2c(c1)C1(NN=C(c3ccccc3)S1)C(=O)N2` (stereo not drawn): the inhibition was 94.7% (active). The figure for `COc1ccc(CCNC(=O)CSc2nc(-c3ccc(OC)c(OC)c3)ccc2C#N)cc1` is -21.2%; for `COC(=O)c1ccc(C(=O)OC)c(NC(=S)N2CCN(c3ccc(F)cc3)CC2)c1` it is -49.1%; for `CC(C)C(=O)Nc1ccc2c3c(cccc13)CC2` it is -41.5%. Take `Cc1ccc(NC(=O)c2cccs2)cc1S(=O)(=O)N(C)C`: the inhibition was -35.7%.

Regarding `O=C(Nc1ccc2ccccc2c1)/C(=C\c1ccc2c(c1)OCO2)NC(=O)c1ccco1`, the inhibition was 6.72%. For the compound `CC(CNc1ccc([N+](=O)[O-])c2cccnc12)Nc1c([N+](=O)[O-])cc(C(F)(F)F)cc1[N+](=O)[O-]` (stereo not drawn), the inhibition is -23.5%. Regarding `Nc1nc(SCC(=O)NN(c2ccccc2)c2ccccc2)n[nH]1`, the inhibition was -6.56%. As to `COc1ccc2nc(Nc3nc(-c4cc5ccccc5oc4=O)cs3)sc2c1`, the inhibition is -1.96%. Under `N#C/C(=C(/O)COC(=O)COc1ccc(Cl)cc1)c1nc2ccccc2[nH]1` stands -22.6%.

On to `COc1ccc(NC(=S)NCc2cccs2)c(OC)c1`, for which the inhibition was -22.6%. The figure for `CCNC(=O)NC(=O)C(C)OC(=O)C1CCN(S(=O)(=O)c2ccccc2F)CC1` (stereo not drawn) is 6.21%; for `N/C(=N\OC(=O)CC1CCCCC1)c1ccccc1` it is -2.81%. Regarding `COc1ccc(C(=O)C[n+]2ccc(C)cc2)cc1`, the inhibition is -28.4%.

Turning to `CCCCCCCC[n+]1cccc(C(=O)N2c3c(nc(N)[nH]c3=O)NC(C)C2C)c1` (stereo not drawn), the inhibition was -5.07%. Under `O=C(NC(Nc1nc2ccc([N+](=O)[O-])cc2s1)(C(F)(F)F)C(F)(F)F)c1ccccc1` stands 77.5% (active); under `O=C(Nc1ccc([N+](=O)[O-])cc1)C1(c2ccccc2)CCOCC1`, -16.4%; under `COc1ccc(-n2nnnc2-c2nc3ccccc3s2)cc1`, -33.6%.

Consider `Cc1ccc(-n2c(SCC(=O)N3c4ccccc4Sc4ccccc43)nnc2-c2ccncc2)cc1`, for which the inhibition was -47.4%. For `COc1ccc(C(=O)NC(=S)NNC(=O)CCc2ccccc2)cc1`, the inhibition is -10.9%.

As to `CCN(CC)CCn1c2ccc(Cl)cc2c2nc(C)sc21`, the inhibition is -1.41%. The figure for `O=S(=O)(c1ccc(F)cc1)N1CCN(C(=S)NCc2ccco2)CC1` is -18%; for `CCOc1cc(N2CCOCC2)c(OCC)cc1NC(=O)COC(=O)[C@H](Cc1c[nH]c2ccccc12)NC(C)=O` it is -16%. On to `C#CCCCc1nc2ccccc2c(=O)n1N`, for which the inhibition was -33.7%.

As to `Cc1ccc(OC(=O)CCC(=O)Nc2ccc(Br)cc2)cc1`, the inhibition is 3.42%. The figure for `COc1ccc(C(=O)O/N=C(\N)Cc2ccc(Cl)cc2Cl)cc1OC` is -25.8%; for `O=C(Nc1ncccn1)c1cccs1` it is -21.9%; for `COc1ccc(C)cc1NC(=O)C(Sc1ccccc1)c1ccccc1` (stereo not drawn) it is -2.09%. Consider `COCC(=O)Nc1cc(C(=O)OC)cc(C(=O)OC)c1`, for which the inhibition was 6.64%.

Turning to `O=C(O)c1ccc(/C=N/NC(=O)c2ccc(Br)cc2)cc1`, the inhibition is -28.3%.

On to `O=C1C=C(c2ccc(Cl)cc2)C(=O)N1Nc1ccccc1`, for which the inhibition is 98.1% (active).

For the compound `Cc1cc(/C=C2/NC(=O)NC2=O)c(C)n1-c1cccnc1`, the inhibition is -7.15%. For `Cc1ncc(CC(=O)n2cc(C(=O)c3cc(Cl)ccc3O)cn2)s1`, the inhibition is 68.2% (active). As for `O=C(/C=C\c1ccc2c(c1)OCO2)NC1(C(=O)Nc2ccc3c(c2)OCCO3)CCCCC1`, the inhibition was 9.33%. Regarding `COC(=O)C(NC(=O)c1ccc(OC)cc1)(Nc1ncc(S(=O)(=O)c2ccc([N+](=O)[O-])cc2)s1)C(F)(F)F` (stereo not drawn), the inhibition was -39.1%.

On to `COC(=O)c1sc2ncccc2c1OCc1ccc(Cl)cc1Cl`, for which the inhibition is -44.1%.

For `COc1ccc(C(=O)/C=C/c2ccc(OC3CSC3)cc2)cc1`, the inhibition is -16.1%. For `CCOC(=O)c1cc2c(nc1NC(=S)Nc1ccccc1)CC(C)(CC)OC2` (stereo not drawn), the inhibition was 0.93%. With `Cc1ccc2nc(S(=O)(=O)O)[nH]c2c1`, the inhibition was -11.6%. With `CCOC(=O)C1CCN(C(=O)/C=C/c2cc(OC)c(OC)c(OC)c2)CC1`, the inhibition is -12.6%. Under `O=C(Nc1ccc2ccccc2c1)/C(=C/c1cccc(Br)c1)NC(=O)c1ccco1` stands -32.8%; under `Cc1ccc(C(=O)Nc2sc(Cc3ccc4c(c3)OCO4)c(C)c2C(N)=O)cc1`, -10.9%. As for `CCCCC(O)(CCCC)C(=O)NN(C(=O)CCl)c1ccccc1`, the inhibition was -4.22%. For the compound `CC1=C[C@H]2Cc3cc(C)cc(C)c3S(=O)(=O)[C@@H]2C=C1`, the inhibition was -12.4%. `COc1ccc(/C=C/C(=O)c2ccc(OC)cc2O)cc1`: the inhibition was -54.2%. Regarding `Cc1c(Cl)cnc(NC(=O)COC(=O)c2ccc(S(=O)(=O)NCc3ccco3)cc2)c1Cl`, the inhibition is -12.2%.

Regarding `Cc1cccc(NC(=S)NCc2ccc3[nH]c4c(c3c2)CCCC4)c1`, the inhibition was 15.9%. With `Cc1nc(Cl)c2oc3ccccc3c2n1`, the inhibition is 59.5% (active). Consider `CCN=C1S/C(=C\c2cc(Br)ccc2OCC(=O)OCC)C(=O)N1CC`, for which the inhibition was -14.3%. Regarding `CCn1c(C(C)NC(=O)c2ccc(C)cc2)n[nH]c1=S` (stereo not drawn), the inhibition is -50.9%. Take `CCOC(=O)CC(NC(=O)C1c2ccccc2Oc2ccccc21)c1ccc(C)cc1` (stereo not drawn): the inhibition is -27.5%. As to `COc1ccc(Cc2nnc(N/N=C/c3ccccc3O)[nH]c2=O)cc1OC`, the inhibition was -57%. Under `CC(C)n1c(O)c(N=Nc2ccccn2)c2ccccc21` stands -16.1%; under `Cc1nc2ccc(C(=O)O)cc2[nH]1`, 44.4% (active). As for `Nc1c(C(=O)NCc2ccccc2)nnn1Cc1cccc(Cl)c1`, the inhibition was -3.98%. Consider `O=C(CSc1ncn[nH]1)Nc1nsc(-c2ccccc2)n1`, for which the inhibition was 4.99%. Under `O=C(CC(=O)Nc1ccc(Cl)c(Cl)c1)N/N=C/c1ccc(O)cc1` stands -54.1%.
